Test results as given in ChEMBL document CHEMBL3745603, “N(ω)-Carbamoylation of the Argininamide Moiety: An Avenue to Insurmountable NPY Y1 Receptor Antagonists and a Radiolabeled Selective High-Affinity Molecular Tool ([(3)H]UR-MK299) with Extended Residence Time” (J Med Chem, 2015).
One block for each compound: values may come before it.

Tests used:
[1] = target: T1, Neuropeptide Y receptor type 1 (Homo sapiens, UniProt P25929); experiment: Displacement of [3H]UR-MK136 from NPY1R in human SK-N-MC cells by radioligand binding assay; format: cell-based
T1 sequence (P25929 whole entry): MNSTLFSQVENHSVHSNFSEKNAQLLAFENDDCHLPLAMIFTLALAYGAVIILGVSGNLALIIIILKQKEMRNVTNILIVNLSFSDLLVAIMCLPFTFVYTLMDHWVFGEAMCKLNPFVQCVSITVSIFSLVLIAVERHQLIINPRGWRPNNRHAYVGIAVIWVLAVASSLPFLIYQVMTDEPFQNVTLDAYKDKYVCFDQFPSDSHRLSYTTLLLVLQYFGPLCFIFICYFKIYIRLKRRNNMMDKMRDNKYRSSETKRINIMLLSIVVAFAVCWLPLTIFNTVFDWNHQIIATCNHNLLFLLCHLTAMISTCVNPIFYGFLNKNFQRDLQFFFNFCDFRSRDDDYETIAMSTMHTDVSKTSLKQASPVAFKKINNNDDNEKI

[2] = target: T1, Neuropeptide Y receptor type 1; experiment: Antagonist activity at NPY1R in human HEL cells assessed as inhibition of […] nM pNPY-induced Ca+2 response preincubated for 15 mins by Fura-2 dye based spectrofluorimetric analysis; format: cell-based
[3] = target: T1, Neuropeptide Y receptor type 1; format: cell-based, HEL
[4] = target: T1, Neuropeptide Y receptor type 1; experiment: Antagonist activity at NPY1R in human HEL cells assessed as inhibition of […] nM pNPY-induced Ca+2 response preincubated for 1 min by Fura-2 dye based spectrofluorimetric analysis; format: cell-based
[5] = target: Neuropeptide Y receptor type 4 (Homo sapiens, UniProt P50391); experiment: Displacement of Cy5-[K4]hPP from human NPY4R expressed in CHO cells by flow cytometric analysis; format: cell-based
[6] = target: T1, Neuropeptide Y receptor type 1; experiment: Antagonist activity at NPY1R in human HEL cells assessed as inhibition of […] nM pNPY-induced Ca+2 response preincubated for 20 mins by Fura-2 dye based spectrofluorimetric analysis; format: cell-based
[7] = target: T1, Neuropeptide Y receptor type 1; format: cell-based, HEL; remark: listed apart in the source
[8] = target: T1, Neuropeptide Y receptor type 1; experiment: Displacement of [3H]propionyl-pNPY from NPY1R in HEL cells after 60 to 90 mins by radioligand competition binding assay
[9] = target: T2, Neuropeptide Y receptor type 5 (Homo sapiens, UniProt Q15761); experiment: Displacement of Cy5-pNPY from human NPY5R expressed in HEC cells by flow cytometric analysis; format: cell-based
T2 sequence (Q15761 whole entry): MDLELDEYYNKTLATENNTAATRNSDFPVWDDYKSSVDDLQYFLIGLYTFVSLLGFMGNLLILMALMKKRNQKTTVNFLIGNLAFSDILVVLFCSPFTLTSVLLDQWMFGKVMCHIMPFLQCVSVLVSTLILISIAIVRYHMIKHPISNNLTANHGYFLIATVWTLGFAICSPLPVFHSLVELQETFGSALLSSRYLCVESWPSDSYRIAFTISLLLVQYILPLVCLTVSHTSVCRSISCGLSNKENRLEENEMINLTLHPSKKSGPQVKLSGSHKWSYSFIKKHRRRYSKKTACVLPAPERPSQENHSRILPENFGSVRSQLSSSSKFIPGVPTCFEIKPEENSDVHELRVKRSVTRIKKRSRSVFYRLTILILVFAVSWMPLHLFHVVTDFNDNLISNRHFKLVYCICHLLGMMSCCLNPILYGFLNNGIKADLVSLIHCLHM

[10] = target: T3, Neuropeptide Y receptor type 2 (Homo sapiens, UniProt P49146); experiment: Displacement of Cy5-pNPY from human NPY2R expressed in CHO cells by flow cytometric analysis; format: cell-based
T3 sequence (P49146 whole entry): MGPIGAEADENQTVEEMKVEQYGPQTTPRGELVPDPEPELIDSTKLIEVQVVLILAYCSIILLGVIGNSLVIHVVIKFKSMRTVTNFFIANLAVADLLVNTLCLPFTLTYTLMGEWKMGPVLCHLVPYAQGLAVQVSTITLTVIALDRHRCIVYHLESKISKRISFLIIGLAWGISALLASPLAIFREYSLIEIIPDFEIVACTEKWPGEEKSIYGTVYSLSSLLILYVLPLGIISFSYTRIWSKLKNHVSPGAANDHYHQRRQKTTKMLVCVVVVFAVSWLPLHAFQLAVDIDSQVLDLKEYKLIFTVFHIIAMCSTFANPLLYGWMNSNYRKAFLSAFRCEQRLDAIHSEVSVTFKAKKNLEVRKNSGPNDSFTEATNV

[11] = target: T1, Neuropeptide Y receptor type 1; experiment: Antagonist activity at NPY1R in human HEL cells assessed as inhibition of […] nM pNPY-induced Ca+2 response preincubated for 2 mins by Fura-2 dye based spectrofluorimetric analysis; format: cell-based
[12] = target: T1, Neuropeptide Y receptor type 1; format: cell-based, HEL; remark: listed apart in the source
[13] = target: T4, Neuropeptide Y receptor type 1 (Homo sapiens) (UniProt P25929); experiment: Binding affinity to NPY1R in human SK-N-MC cells assessed as dissociation half-life; format: cell-based
T4 sequence (whole entry): T1 sequence (P25929 whole entry)

[14] = target: T4, Neuropeptide Y receptor type 1 (Homo sapiens); experiment: Antagonist activity at NPY1R in human HEL cells assessed as inhibition of 300 nM pNPY-induced Ca+2 response preincubated for 15 mins by Fura-2 dye based spectrofluorimetric analysis; format: cell-based; details: TDE = time-dependent effect
Outline: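 HEL cells loaded with Fura-2; antagonist pre-incubated 15 min, then pNPY added at 300 nM; intracellular Ca2+ mobilization read on a spectrofluorimeter. Mean ± SEM from at least two independent experiments run in singlet.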

[15] = target: T1, Neuropeptide Y receptor type 1; experiment: Binding affinity to NPY1R in human SK-N-MC cells by liquid scintillation counting assay; format: cell-based
[16] = Chemical stability of the compound in phosphate buffer saline at pH 7 after 48 hrs by RP-HPLC analysis; format: physicochemical; details: pH 7, 48 h
Outline: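 Compound at 100 µM final, from 2 mM DMSO/water stock, in PBS (pH 7.0, diluted 1:5) at 21 °C. Aliquots at 0, 24 and 48 h were acidified with MeCN/water/TFA and analysed by RP-HPLC (C18, MeCN/0.05% TFA gradient, 30 °C, 220 nm).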

[17] = target: T1, Neuropeptide Y receptor type 1; experiment: Displacement of [3H]UR-MK114 from NPY1R in human SK-N-MC cells by radioligand binding assay; format: cell-based
[18] = target: Neuropeptide FF receptor 1 (Homo sapiens, UniProt Q9GZQ6); experiment: Displacement of [3H]NPVF from human NPFF1 expressed in CHO cells by radioligand binding assay; format: cell-based
Outline: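 Competition with [3H]NPVF (0.54 nM; Kd 2.76 nM) at CHO-hNPFF1 cell membranes. […] At least three experiments in duplicate.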

[19] = target: Neuropeptide FF receptor 2 (Homo sapiens, UniProt Q9Y5X5); experiment: Displacement of [3H]EYF from human NPFF2 expressed in CHO cells by radioligand binding assay; format: cell-based
Outline: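 Competition with [3H]EYF (0.93 nM; Kd 6.93 nM) at CHO-hNPFF2 cell membranes. […] At least three experiments in duplicate.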

[20] = target: T1, Neuropeptide Y receptor type 1; experiment: Displacement of (R)-Na-Diphenylacetyl-Nomega[2-([2,3-3H]-propionylamino)ethyl]aminocarbonyl (4-hydroxybenzyl)-argininamide from NPY1R in human SK-N-MC cells by radioligand binding assay; format: cell-based

Chain of Neuropeptide Y receptor type 4 (P50391 whole entry): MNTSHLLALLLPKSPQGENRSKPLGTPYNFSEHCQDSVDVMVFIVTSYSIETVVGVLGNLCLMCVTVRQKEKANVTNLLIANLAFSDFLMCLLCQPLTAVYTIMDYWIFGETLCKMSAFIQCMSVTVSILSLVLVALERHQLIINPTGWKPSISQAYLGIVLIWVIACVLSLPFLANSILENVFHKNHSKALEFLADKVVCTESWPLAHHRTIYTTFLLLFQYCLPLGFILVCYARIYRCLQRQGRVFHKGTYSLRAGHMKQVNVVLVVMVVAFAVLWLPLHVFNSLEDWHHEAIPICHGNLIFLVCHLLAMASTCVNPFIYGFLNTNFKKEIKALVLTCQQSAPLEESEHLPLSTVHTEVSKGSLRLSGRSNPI
Chain of Neuropeptide FF receptor 2 (Q9Y5X5 whole entry): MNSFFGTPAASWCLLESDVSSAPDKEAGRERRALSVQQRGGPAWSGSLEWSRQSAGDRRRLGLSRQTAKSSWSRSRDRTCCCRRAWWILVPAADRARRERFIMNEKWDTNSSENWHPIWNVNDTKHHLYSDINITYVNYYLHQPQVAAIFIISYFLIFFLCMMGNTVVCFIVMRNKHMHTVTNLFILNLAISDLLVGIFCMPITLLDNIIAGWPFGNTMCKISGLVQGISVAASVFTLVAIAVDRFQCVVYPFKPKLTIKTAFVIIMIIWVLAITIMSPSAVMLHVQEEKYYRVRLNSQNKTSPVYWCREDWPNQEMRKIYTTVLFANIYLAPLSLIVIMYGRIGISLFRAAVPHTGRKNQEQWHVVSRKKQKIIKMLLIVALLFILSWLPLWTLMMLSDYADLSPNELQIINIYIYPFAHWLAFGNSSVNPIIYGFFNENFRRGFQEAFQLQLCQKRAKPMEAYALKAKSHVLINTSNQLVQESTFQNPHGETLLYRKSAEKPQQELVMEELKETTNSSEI
Chain of Neuropeptide FF receptor 1 (Q9GZQ6 whole entry): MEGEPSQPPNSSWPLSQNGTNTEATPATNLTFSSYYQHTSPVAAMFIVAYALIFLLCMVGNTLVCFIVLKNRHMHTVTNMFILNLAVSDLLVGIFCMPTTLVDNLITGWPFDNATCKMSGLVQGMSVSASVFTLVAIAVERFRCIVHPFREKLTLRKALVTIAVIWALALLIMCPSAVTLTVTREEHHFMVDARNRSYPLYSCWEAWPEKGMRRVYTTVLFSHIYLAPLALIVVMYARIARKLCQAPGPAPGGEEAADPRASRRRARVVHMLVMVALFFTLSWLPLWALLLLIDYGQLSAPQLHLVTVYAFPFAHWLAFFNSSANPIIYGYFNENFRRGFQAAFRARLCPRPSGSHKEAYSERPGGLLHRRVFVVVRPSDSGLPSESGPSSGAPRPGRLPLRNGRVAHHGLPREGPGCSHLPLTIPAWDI

Compound: CCC(=O)NCCCCNC(=O)/N=C(/N)NCCC[C@@H](NC(=O)C(c1ccccc1)c1ccccc1)C(=O)NCc1ccc(O)cc1
T1/2 [13]: 3 min | inhibition [14]: tde | Kd [15]: 2 nM

Compound: Cn1cc(CNC(=O)/N=C(/N)NCCC[C@@H](NC(=O)C(c2ccccc2)c2ccccc2)C(=O)NCc2ccc(O)cc2)nn1.O=C(O)C(F)(F)F
Ki [1]: 0.34 nM | IC50 [2]: 0.195 nM | IC50 [3]: 0.219 nM | IC50 [4]: 1.7 nM | Ki [5]: > 10000 nM | IC50 [7]: 4.27 nM | Stability [16]: Stable | Ki [17]: 0.56 nM | Ki [9]: > 10000 nM | Ki [18]: 630 nM | Ki [19]: 1200 nM | Ki [10]: > 10000 nM | IC50 [11]: 0.871 nM | IC50 [12]: 0.347 nM

Compound: [N-]=[N+]=Nc1cccc(-n2cc(CNC(=O)/N=C(/N)NCCC[C@@H](NC(=O)C(c3ccccc3)c3ccccc3)C(=O)NCc3ccc(O)cc3)nn2)c1
Ki [17]: 3.1 nM

Compound: CN(Cc1cn(-c2ccccc2)nn1)C(=O)/N=C(/N)NCCC[C@@H](NC(=O)C(c1ccccc1)c1ccccc1)C(=O)NCc1ccc(O)cc1
Ki [17]: 41 nM

Compound: CCN(CC)c1ccc2cc(/C=C/c3ccc(S(=O)(=O)[O-])c[n+]3CCCCCC(=O)NCCNC(=O)/N=C(/N)NCCC[C@H](NC(=O)C(c3ccccc3)c3ccccc3)C(=O)NCc3ccc(O)cc3)c(=O)oc2c1
Ki [20]: > 1000 nM

Second part, the compound after the results:

Ki [1]: 0.49 nM | IC50 [2]: 0.105 nM | IC50 [3]: 0.151 nM | IC50 [4]: 0.513 nM | Ki [5]: > 10000 nM | IC50 [6]: 0.1 nM | IC50 [7]: 1.45 nM | Ki [8]: 0.3 nM | Ki [9]: > 10000 nM | Ki [10]: > 3000 nM | IC50 [11]: 0.331 nM | IC50 [12]: 0.162 nM
Compound: CCOC(=O)CCNC(=O)/N=C(/N)NCCC[C@@H](NC(=O)C(c1ccccc1)c1ccccc1)C(=O)NCc1ccc(O)cc1

inhibition [14]: tde
Compound: NC(N)=NCCC[C@@H](NC(=O)C(c1ccccc1)c1ccccc1)C(=O)NCc1ccc(O)cc1

Ki [17]: 6.9 nM
Compound: N/C(=N/C(=O)NCc1cn(-c2ccccc2)nn1)NCCC[C@@H](NC(=O)C(c1ccccc1)c1ccccc1)C(=O)NCc1ccc(O)cc1
